Data as given in ChEMBL document CHEMBL4411280, “Synthesis, structure activity relationship and in vitro anti-influenza virus activity of novel polyphenol-pentacyclic triterpene conjugates” (Eur J Med Chem, 2019).
pIC50, pKd: −log10 of the molar value. Calls of active or inactive are those of the source. No cut-off for these calls is given here.

What was measured:
[1] = test system: MDCK; assay: Cytotoxicity against MDCK cells at 50 uM after 40 hrs by CellTiter-Glo assay; assay type: cell-based, Canis lupus familiaris; settings: dog
In short: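 Single-concentration toxicity screen at 50 μM final on MDCK cells for 40 h, read by CellTiter-Glo. 0.5% DMSO final as negative control. Triplicate experiments, standard deviations shown.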

[2] = test system: Influenza A virus; assay: Antiviral activity against Influenza A virus A/WSN/33/H1N1 infected in MDCK cells assessed as reduction in virus-induced cytopathic effect after 40 hrs by CellTiter-Glo assay; assay type: functional, organism-based; settings: A/WSN/33/H1N1, MDCK
In short: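 MDCK cells seeded overnight, infected with influenza A/WSN/33 (H1N1) at MOI 0.1. Kept in DMEM with 1% FBS, test compound, TPCK-treated trypsin and 1% final DMSO for 40 h. Cell viability read by CellTiter-Glo luminescence. IC50 taken from dose-response.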

[3] = test system: Influenza A virus; assay: Antiviral activity against Influenza A virus A/WSN/33/H1N1 infected in MDCK cells assessed as reduction in virus-induced cytopathic effect at 50 uM after 40 hrs by CellTiter-Glo assay; assay type: functional, organism-based
In short: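 Single-concentration screen at 50 μM final. MDCK cells infected with A/WSN/33 (H1N1) at MOI 0.1 in DMEM/1% FBS with TPCK-trypsin for 40 h, viability by CellTiter-Glo. 0.5% DMSO final as negative control, oseltamivir as positive control. Triplicate experiments, standard deviations shown.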

[4] = molecular target: Hemagglutinin (Influenza A virus (A/Puerto Rico/8/1934(H1N1)), UniProt P03452); assay: Binding affinity to recombinant Influenza A virus (A/California/04/2009 (H1N1)) hemagglutinin by SPR assay
In short: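 HA immobilised on the sensor chip to about 16,000 RU. Compounds injected as analytes at various concentrations in PBS-P running buffer (10 mM phosphate, 2.7 mM KCl, 137 mM NaCl, 0.05% P20, […]), with 60 s contact and 60 s dissociation. KD determined.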

[5] = Cytotoxicity against MDCK cells after 40 hrs by CellTiter-Glo assay; assay type: cell-based, Canis lupus familiaris; settings: dog
In short: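 MDCK cells grown overnight in medium with 1% FBS, then exposed to increasing compound concentrations for 40 h. Viability measured by CellTiter-Glo luminescence, and CC50 derived from it.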

[6] = molecular target: Hemagglutinin (Influenza A virus) (UniProt B4URE7); assay: Inhibition of Influenza A virus A/WSN/33/H1N1 HA-mediated hemagglutination of chicken RBC measured after 30 mins
In short: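 Compound serially diluted 3-fold in saline and mixed with an equal volume of A/WSN/33 virus (2 HA units). Freshly prepared chicken RBCs (1% v/v in saline) added. Incubated 30 min at room temperature, then agglutination scored visually. PBS as negative control, anti-HA antibody tested in parallel.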

Sequence of Hemagglutinin (Influenza A virus (A/Puerto Rico/8/1934(H1N1)), UniProt P03452) (P03452 whole entry): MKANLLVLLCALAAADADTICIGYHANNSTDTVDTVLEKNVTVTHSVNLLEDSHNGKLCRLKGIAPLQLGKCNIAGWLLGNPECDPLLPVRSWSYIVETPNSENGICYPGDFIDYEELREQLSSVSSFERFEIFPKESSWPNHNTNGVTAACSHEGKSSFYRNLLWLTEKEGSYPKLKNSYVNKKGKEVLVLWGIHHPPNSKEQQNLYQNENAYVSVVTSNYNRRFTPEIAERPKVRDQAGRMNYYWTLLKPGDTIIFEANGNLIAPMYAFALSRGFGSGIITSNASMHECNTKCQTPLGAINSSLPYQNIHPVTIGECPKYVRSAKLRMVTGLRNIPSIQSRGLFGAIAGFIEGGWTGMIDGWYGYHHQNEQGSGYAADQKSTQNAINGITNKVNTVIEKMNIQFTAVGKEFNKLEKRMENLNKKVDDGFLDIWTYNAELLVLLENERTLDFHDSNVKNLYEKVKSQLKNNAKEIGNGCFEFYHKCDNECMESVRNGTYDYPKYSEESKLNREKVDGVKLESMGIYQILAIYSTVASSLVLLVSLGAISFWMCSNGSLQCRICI
Sequence of Hemagglutinin (Influenza A virus) (B4URE7 as listed by the source): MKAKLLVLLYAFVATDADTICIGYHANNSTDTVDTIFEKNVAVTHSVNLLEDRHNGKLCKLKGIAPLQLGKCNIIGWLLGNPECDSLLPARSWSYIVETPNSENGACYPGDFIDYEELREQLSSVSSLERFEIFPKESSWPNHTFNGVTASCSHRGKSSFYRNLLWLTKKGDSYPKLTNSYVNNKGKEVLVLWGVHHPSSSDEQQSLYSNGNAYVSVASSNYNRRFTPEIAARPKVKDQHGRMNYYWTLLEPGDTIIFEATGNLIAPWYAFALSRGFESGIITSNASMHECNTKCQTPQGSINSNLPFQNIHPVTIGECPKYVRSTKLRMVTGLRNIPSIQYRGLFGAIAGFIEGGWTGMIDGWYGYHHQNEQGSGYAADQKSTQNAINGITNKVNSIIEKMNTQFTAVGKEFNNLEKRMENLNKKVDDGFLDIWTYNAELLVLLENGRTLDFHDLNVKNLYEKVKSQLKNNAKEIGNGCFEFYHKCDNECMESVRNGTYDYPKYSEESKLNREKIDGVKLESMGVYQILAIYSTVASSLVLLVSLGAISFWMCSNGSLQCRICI

Row | Compound | Activity [1] | pIC50 [2] | Activity [3] | pKd [4] | CC50 at 40 h [5] [µM] | inhibition [6]
1 | CC1(C)CC[C@]2(C(=O)NCCNC(=O)c3ccccc3O)CC[C@]3(C)C(=CC[C@@H]4[C@@]5(C)CC[C@H](O)C(C)(C)[C@@H]5CC[C@]43C)[C@@H]2C1 | Non-Toxic | 5.12 | Active | 4.44 | > 100 | 
2 | C=C(C)[C@@H]1CC[C@]2(C(=O)NCCNC(=O)/C=C/c3ccc(O)cc3)CC[C@]3(C)[C@H](CC[C@@H]4[C@@]5(C)CC[C@H](O)C(C)(C)[C@@H]5CC[C@]43C)[C@@H]12 | Non-Toxic | 4.80 | Active |  | > 100 | 
3 | C[C@H]1[C@H](C)CC[C@]2(C(=O)O)CC[C@]3(C)C(=CC[C@@H]4[C@@]5(C)CC[C@H](O)C(C)(C)[C@@H]5CC[C@]43C)[C@H]12 [URSOLIC ACID] |  |  |  | 4.33 |  | 
4 | CC1(C)CC[C@]2(C(=O)NCCNC(=O)c3ccccc3O)[C@H](O)C[C@]3(C)C(=CC[C@@H]4[C@@]5(C)CC[C@H](O)C(C)(C)[C@@H]5CC[C@]43C)[C@@H]2C1 | Non-Toxic | 5.23 | Active |  | > 100 | 
5 | C[C@H]1[C@H](C)CC[C@]2(C(=O)NCCNC(=O)c3ccccc3O)CC[C@]3(C)C(=CC[C@@H]4[C@@]5(C)CC[C@H](O)C(C)(C)[C@@H]5CC[C@]43C)[C@H]12 | Non-Toxic | 5.24 | Active | 4.81 | > 100 | Dose-dependent effect
